The text below walks through data of ChEMBL document CHEMBL1781999, “Lead optimization of aryl and aralkyl amine-based triazolopyrimidine inhibitors of Plasmodium falciparum dihydroorotate dehydrogenase with antimalarial activity in mice” (J Med Chem, 2011).

SMILES strings stand for the structures. pEC50, pIC50: −log10 of the molar value. Converted amounts (≈) assume the structure as drawn. The source made the active and inactive calls. The calls are words filed in the database; no cut-off is given here.

Series [1] can be described thus: Inhibition of His6-tagged recombinant Plasmodium berghei dihydroorotate dehydrogenase expressed in Escherichia coli using L-dihydroorotate as substrate after 10 to 15 mins by DCIP dye-based assay. To be noted: in the assay text read “5 to 10 mins” for “10 to 15 mins”. Put shortly:
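Truncated soluble enzyme lacking the N-terminal membrane domain. Final concentrations: 0.2 mM L-dihydroorotate, 0.02 mM CoQD, 0.12 mM DCIP. Reaction started with 10 nM enzyme and read at 600 nm for 5–10 min at 20 °C. Inhibitor 0.01–100 μM in 3-fold steps, in triplicate. IC50 from a three-parameter fit of vi/vo from initial rates.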

The test system of series [2] is Plasmodium falciparum. The experiment in a line: Antimalarial activity against Plasmodium falciparum 3D7 infected in human A positive erythrocytes by [3H]hypoxanthine uptake assay in presence of serum in medium. Format: functional, organism-based. Put shortly: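 Growth read by [3H]-hypoxanthine uptake. Each concentration run in quadruplicate and fitted to a four-parameter variable-slope log[I]-response model for 50% growth inhibition.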

The test system of series [3] is Plasmodium falciparum. The series can be described thus: Antimalarial activity against Plasmodium falciparum 3D7 infected in human A positive erythrocytes by [3H]hypoxanthine uptake assay in presence of serum in medium albumax. The format is functional, organism-based.
The nature of series [4]: Partition coefficient, log D of the compound at pH 7.4 by UV-HPLC analysis. To be noted: octanol/water.
Series [5] in a line: Aqueous solubility of the compound in phosphate buffer at pH 6.5. Format: physicochemical. As to conditions: phosphate buffer, read-out: solubility. Put shortly:
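Non-equilibrium solubility. Concentrated DMSO stocks were diluted into pH 6.5 phosphate buffer (final DMSO 1% v/v) and precipitation was monitored by nephelometry. Solubility is given as the concentration range just before a turbidity signal rose above background.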

Series [6] can be described thus: Plasma protein binding in human by albumin chromatographic method. The format is ADME, cell-free. To be noted: read-out: PPB (converted).
Another series relates to Liver microsomes. The series can be described thus: Intrinsic clearance in human liver microsome assessed per mg of protein at 1 uM after 60 mins by LC-MS analysis. The format is ADME. To be noted: microsomes, 1 h, 1 µM. The essentials:
(§1)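 Microsomal stability. Compound at 1 μM with liver microsomes (0.4 mg/mL protein) in 0.1 M phosphate pH 7.4 at 37 °C. Started with an NADPH-regenerating system plus MgCl2; controls lacked NADPH. Quenched with cold acetonitrile at time points up to 60 min. Parent loss measured by LC-MS and fitted to exponential decay to give CLint.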

A further series relates to Liver. The experiment in a line: Intrinsic clearance in mouse liver microsome assessed per mg of protein at 1 uM after 60 mins by LC-MS analysis. As to conditions: microsomes, 1 h. The format is ADME. Put shortly:
as §1
(In general: Liver microsomes are vesicles of endoplasmic reticulum, rich in cytochrome P450 enzymes.)

Series [7] can be described thus: Plasma protein binding in rat by ultracentrifugation analysis. The format is ADME, cell-free. To be noted: read-out: PPB (converted). The essentials:
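Rat plasma spiked at 200 and 2000 ng/mL, then ultracentrifuged at 223,000 × g for 4.2 h at 37 °C. Free drug in the supernatant plasma water was compared with total drug in non-centrifuged plasma kept at 37 °C for the same time, giving fraction bound.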

In series [8] the test system is Mus musculus. The series can be described thus: Cmax in Swiss mouse at 20 mg/kg, po measured after 24 hrs by LC-MS analysis. Format: ADME, organism-based. More on the design: dose 20 mg/kg, route oral. To be noted: in vivo. Put shortly: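 Non-fasted male Swiss outbred mice given a single oral gavage dose in 0.5% w/v sodium carboxymethylcellulose, 0.5% v/v benzyl alcohol, 0.4% v/v Tween 80. One mouse per time point, cardiac blood under isoflurane, sampling to 24 h. Plasma stabilized, acetonitrile-precipitated, quantified by LC-MS against blank-plasma standards; Cmax read from concentration-time profile.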

For series [9], the system named is Mus musculus. The series can be described thus: Time duration above 1 uM plasma concentration in Swiss mouse at 20 mg/kg, po. The format is ADME, organism-based. More on the design: dose 20 mg/kg, route oral. To be noted: in vivo. The essentials: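 Non-fasted male Swiss outbred mice given a single gavage dose in suspension (0.5% Na-CMC, 0.5% benzyl alcohol, 0.4% Tween 80). One mouse per time point; blood taken by cardiac puncture under isoflurane into stabilizer over 24 h. Plasma measured by LC-MS; time above 1 μM read directly from the concentration-time profile.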

Series [10] has as its system Mus musculus. The experiment in a line: Toxicity in Swiss mouse assessed as adverse effect at 20 mg/kg, po measured after 24 hrs. The format is organism-based. The arrangement: dose 20 mg/kg, route oral. As to conditions: in vivo.
The subject of series [11] is Rattus norvegicus. The series can be described thus: Toxicity in Sprague-Dawley rat assessed as adverse effects at 20 mg/kg, po. The format is organism-based. The arrangement: dose 20 mg/kg, route oral. As to conditions: in vivo. The essentials:
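Male Sprague Dawley rats, fasted overnight, given compound as a 10 min IV jugular infusion (solution) or by oral gavage (suspension), n=2 per group. Monitored through 24 h of cannula blood sampling.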

For series [12], the system named is Mus musculus. The experiment in a line: Toxicity in Plasmodium berghei ANKA NK65 infected Swiss Webster mouse assessed as adverse effect at 3 to 100 mg/kg, po qd for 4 days. More on the design: dose 3-100 mg/kg, route oral. Format: organism-based. As to conditions: in vivo, 96 h. Put shortly:
(§2)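 Female Swiss Webster mice, 8-10 weeks old (20-22 g), infected intraperitoneally with 2 × 10^7 P. berghei NK65 ANKA-infected erythrocytes. Oral doses in CMC vehicle (200 μL), first given 3 h post-infection, then at 24, 48 and 72 h. Parasitemia followed daily from 24 h by light microscopy at 1000× oil immersion, counting ≥10 fields of >100 erythrocytes. Mice losing ≥20% body weight were euthanized.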

Series [13] deals with Mus musculus. The series can be described thus: Toxicity in Plasmodium berghei ANKA NK65 infected Swiss Webster mouse assessed as adverse effect at 50 mg/kg, po bid for 4 days. The arrangement: dose 50 mg/kg, route oral. To be noted: in vivo, 96 h. The format is organism-based.
For series [14], the system named is Plasmodium berghei ANKA. The series can be described thus: Antimalarial activity against Plasmodium berghei ANKA NK65 infected in Swiss Webster mouse assessed as complete cure of animal at 100 mg/kg, po qd measured on day 7 by light microscopic analysis. The format is functional, organism-based. The arrangement: dose 100 mg/kg. Put shortly:
as §2

For series [15], the system named is Plasmodium berghei ANKA. The experiment in a line: Antimalarial activity against Plasmodium berghei ANKA NK65 infected in Swiss Webster mouse assessed as complete cure of animal at 50 mg/kg, po bid measured on day 7 by light microscopic analysis. Format: functional, organism-based. The arrangement: dose 50 mg/kg.
Series [16] is filed under the species Rattus norvegicus. The series can be described thus: Toxicity in Sprague-Dawley rat assessed as adverse effects. As to conditions: in vivo.
Series [17] deals with Dihydroorotate dehydrogenase (quinone), mitochondrial (Homo sapiens, UniProt Q02127). The experiment in a line: Inhibition of His6-tagged recombinant human dihydroorotate dehydrogenase expressed in Escherichia coli using L-dihydroorotate as substrate after 5 to 10 mins by DCIP dye-based assay.
Chain of Dihydroorotate dehydrogenase (quinone), mitochondrial (Q02127 whole entry): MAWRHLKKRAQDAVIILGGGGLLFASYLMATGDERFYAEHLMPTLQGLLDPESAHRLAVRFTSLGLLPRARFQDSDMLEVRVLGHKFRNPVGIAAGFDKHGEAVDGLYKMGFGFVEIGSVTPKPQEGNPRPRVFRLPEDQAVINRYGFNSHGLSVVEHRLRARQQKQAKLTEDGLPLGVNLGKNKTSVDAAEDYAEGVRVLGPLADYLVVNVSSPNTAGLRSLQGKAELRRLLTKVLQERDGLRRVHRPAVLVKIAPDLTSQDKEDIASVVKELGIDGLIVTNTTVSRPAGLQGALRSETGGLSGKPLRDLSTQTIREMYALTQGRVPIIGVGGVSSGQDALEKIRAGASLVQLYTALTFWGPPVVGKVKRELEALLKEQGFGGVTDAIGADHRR
Series [18] deals with T1, Dihydroorotate dehydrogenase (Plasmodium falciparum, UniProt Q54A96).
T1 sequence (Q54A96 whole entry): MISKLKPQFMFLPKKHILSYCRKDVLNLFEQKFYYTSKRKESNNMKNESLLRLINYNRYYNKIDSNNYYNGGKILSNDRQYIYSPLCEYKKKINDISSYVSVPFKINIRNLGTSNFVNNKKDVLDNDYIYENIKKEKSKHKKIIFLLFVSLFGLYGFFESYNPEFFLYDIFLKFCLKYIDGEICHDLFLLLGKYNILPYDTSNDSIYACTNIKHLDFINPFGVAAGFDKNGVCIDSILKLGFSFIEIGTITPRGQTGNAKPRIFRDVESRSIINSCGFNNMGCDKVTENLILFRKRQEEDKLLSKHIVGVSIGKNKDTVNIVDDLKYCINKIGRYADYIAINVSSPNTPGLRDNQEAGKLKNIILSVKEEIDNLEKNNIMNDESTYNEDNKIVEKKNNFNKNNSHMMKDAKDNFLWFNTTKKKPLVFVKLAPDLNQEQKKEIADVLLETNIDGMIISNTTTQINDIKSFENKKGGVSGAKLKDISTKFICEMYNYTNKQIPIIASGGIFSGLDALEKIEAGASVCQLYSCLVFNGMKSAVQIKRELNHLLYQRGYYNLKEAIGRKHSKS
The experiment in a line: Inhibition of His6-tagged recombinant Plasmodium falciparum dihydroorotate dehydrogenase expressed in Escherichia coli using L-dihydroorotate as substrate after 5 to 10 mins by DCIP dye-based assay.

For orientation: pIC50 means −log10 of the IC50, conventionally taken in molar units. In general, pEC50 refers to the negative decadic logarithm of the EC50, by convention in mol/L. As usually defined, the logD is lipophilicity at a set pH, counting ionised and neutral species. A high value points to a more lipophilic compound. The term solubility denotes the dissolved amount per volume that the medium holds. Broadly, the Cmax is the maximum level reached in the sampled fluid or tissue. Regarding `Cc1cc(Nc2ccc(S(F)(F)(F)(F)F)cc2)n2ncnc2n1`, the pIC50 in series [1] was 6.55; in series [17], less than 4.00; in series [18] it was 6.89. Also, the results for the pEC50 in the series with Plasmodium falciparum [2] and with Plasmodium falciparum [3] were 5.89 and 6.74, respectively. The pH-dependent lipophilicity (logD) in [4] is 3. In addition, the solubility in series [5] came out at 71 µM (≈ 24.9 µg/mL). Besides, the fraction unbound is 0.046 in [6] and 0.048 in [7]. The CL in the series with Liver microsomes is less than 5 µL/min/mg; with Liver, less than 6 µL/min/mg. The same compound yielded a Cmax with Mus musculus [8] of 12 µM. This compound displayed a Time with Mus musculus [9] of 18 h. In addition, the Activity result in the series on Mus musculus [10], in the series on Rattus norvegicus [11], with Mus musculus [12], in the series with Mus musculus [13] and in the series listed under Rattus norvegicus [16] was “Non-toxic” throughout. Moreover, the outcome in the series with Plasmodium berghei ANKA [14] and in the series on Plasmodium berghei ANKA [15] was inactive.
Take `Cc1cc(Nc2cc(F)c(C(F)(F)F)c(F)c2)n2ncnc2n1`: the pIC50 in series [1] is 6.55; in series [17], less than 4.52; in series [18], 6.72. Besides, the pEC50 in the series on Plasmodium falciparum [2] is 5.96; in the series on Plasmodium falciparum [3] it was 6.66. The compound further returned a logD in [4] of 2.9. Moreover, in [5], the solubility was 9 µM (≈ 2.96 µg/mL). Moreover, the fraction unbound in series [6] was 0.034; in [7], 0.027. In addition, the CL in the series on Liver microsomes is less than 5 µL/min/mg; in the series with Liver, less than 6 µL/min/mg. In the series with Mus musculus [8], this compound displayed a Cmax of 33 µM. In addition, the Time in the series on Mus musculus [9] came to 19 h. The Activity entry in the series with Mus musculus [10], with Rattus norvegicus [11], with Mus musculus [12], in the series with Mus musculus [13] and in the series filed under Rattus norvegicus [16] was “Non-toxic” in each case. The result in the series with Plasmodium berghei ANKA [14] and with Plasmodium berghei ANKA [15] was inactive.
